# DNMT1 block – blocks human DNA methyltransferase DNMT1 | DNMT1 molecular beacon, Hinp1I cleavage, fluorescence | P26358 | inhibition (reported as % activation of signal), % at 10 µM | 360,000 tested, 0.83% active; in the data active means inhibition above about 50%
# LMPTP inh – LMPTP (human) inhibition. P24666. inhibition, % at 20 µM. 360,000 tested, 0.22% active. recombinant LMPTP-A, OMFP fluorogenic substrate, fluorescence intensity;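 active means compounds that cut the enzyme signal by at least half of the control window in the single-dose screen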;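 further: plate controls were DMSO wells with enzyme plus substrate for no effect and substrate without enzyme for full effect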
#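 test system = LMPTP-A | amount = 0.625 nM LMPTP-A final | reagent = fluorogenic phosphatase substrate OMFP at 400 µM final | incubation = 50 min at room temperature | benchmarks = no-enzyme low control, uninhibited high control | medium = Bis-Tris pH 6.0, DTT, detergent | signal = fluorescence intensity of OMFP turnover product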
# SUMO1-SIM PPI – alters human SUMO1 binding to SIM partners; P63165; SUMO1 binding to a labelled peptide, TR-FRET, 1 h; inhibition, % at 20 µM; 360,000 tested, 0.33% active; in the data active means inhibition above about 37%
# Scp1 inh – blocks human Scp-1 phosphatase activity; inhibition, % at 20 µM; AID 493091; Q9GZU7; Recombinant Scp1, phosphopeptide, malachite green phosphate absorbance; 340,000 tested, 0.88% active;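 active means inhibition above about 50% at 20 µM, limit read from the data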;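 further: plate controls were DMSO wells with enzyme for no effect and wells lacking enzyme for full effect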
#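 Times: enzyme reaction 45 min at room temperature, colour 5 min, stabilisation 30 min. Material: SCP-1 catalytic fragment, aa 76-261. Medium: Acidic Tris acetate buffer with magnesium and detergent. Signal: colorimetric free-phosphate detection, absorbance 630 nm. Read-out basis: % inhibition of SCP-1 phosphate liberation. Reagent: Phosphorylated 17-residue peptide substrate.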
# GRK2 inh – human GRK2 inhibition via aptamer displacement; inhibition of aptamer binding, % at 10 µM; bead flow cytometry, FAM-aptamer displacement from GRK2; 330,000 tested, 0.59% active; AID 488847;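 active means inhibition of aptamer binding above 40%, roughly 3 SD of noise, on plates passing a quality check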;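 further: median bead fluorescence of bound FAM aptamer so fluorescent compounds give negative values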
# Target sequence (P25098 whole entry, looked up): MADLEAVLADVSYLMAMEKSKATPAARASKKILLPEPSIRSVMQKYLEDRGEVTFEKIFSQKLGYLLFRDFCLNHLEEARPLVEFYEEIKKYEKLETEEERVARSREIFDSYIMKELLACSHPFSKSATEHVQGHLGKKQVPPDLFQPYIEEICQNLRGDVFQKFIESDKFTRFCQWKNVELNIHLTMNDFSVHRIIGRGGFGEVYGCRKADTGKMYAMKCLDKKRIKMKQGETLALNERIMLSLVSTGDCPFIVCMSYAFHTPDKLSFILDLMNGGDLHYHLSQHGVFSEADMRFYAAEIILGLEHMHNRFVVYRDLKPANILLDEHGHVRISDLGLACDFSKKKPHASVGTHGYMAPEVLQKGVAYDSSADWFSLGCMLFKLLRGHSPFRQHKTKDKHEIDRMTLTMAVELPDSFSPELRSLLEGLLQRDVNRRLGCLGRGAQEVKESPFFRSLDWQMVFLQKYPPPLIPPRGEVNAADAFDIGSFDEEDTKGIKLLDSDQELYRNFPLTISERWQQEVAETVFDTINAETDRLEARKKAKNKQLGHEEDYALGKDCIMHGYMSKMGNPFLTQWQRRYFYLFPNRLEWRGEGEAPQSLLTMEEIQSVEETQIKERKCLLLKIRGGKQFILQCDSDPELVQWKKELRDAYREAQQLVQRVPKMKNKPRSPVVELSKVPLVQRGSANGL
# STEP inh – inhibitors of human striatal-enriched phosphatase STEP. P54829. recombinant STEP, OMFP fluorogenic substrate, fluorescence. inhibition, % at 20 µM. 360,000 tested, 0.25% active;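 active means inhibition at 20 µM, scaled per plate between control wells, above about 37%, limit read from the data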;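 further: 0% = DMSO with enzyme and substrate and 100% = substrate only without enzyme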
#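 Material: STEP (striatal-enriched tyrosine phosphatase) enzyme, cell-free; Compound dosing: 20 µM single dose in 1% DMSO; Technique: fluorescence read at 480 nm ex / 540 nm em; Times: reaction 20 min, ambient temperature; Medium: 50 mM Bis-Tris pH 6.0 with 2.5 mM DTT and 0.005% Tween 20; Also added: OMFP at 25 µM.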
# DNMT1 interf DR – counter-screen for DNMT1 inhibitors: spectral interference, dose response | molecular beacon fluorescence | 200 tested, under 10 active | shares compounds with DNMT1 block | IC50, µM
# DNMT1 confirm – DNMT1 inhibition confirmation, single concentration; 2,300 tested, 8% active; shares compounds with DNMT1 block; inhibition, % at 10 µM; AID 602385; DNMT1 molecular beacon HinP1I cleavage, fluorescence;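 active means average inhibition of at least 30% in the single-concentration confirmation test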
# DNMT1 interf – counter-screen for DNMT1 inhibitors: spectral interference. shares compounds with DNMT1 block. DNMT1 molecular beacon spectral interference counterscreen, fluorescence 485/520. activation (fluorescence interference), % at 10 µM. 2,300 tested, 1% active;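 active means activation of at least 30% at 10 µM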;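 further: DNMT1 catalytic domain with a HinP1I cleavage step and a FAM/dabcyl DNA beacon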
# STEP inh conf – confirmation of human STEP phosphatase inhibitors; AID 623866; shares compounds with STEP inh; recombinant STEP, OMFP fluorogenic substrate, fluorescence; inhibition, % at 20 µM; 520 tested, 32% active;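 further: 0% = enzyme with substrate plus DMSO and 100% = substrate without enzyme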
# Starred values were filed as active, the others as inactive; / = not tested or not shown. This is a sample that favours compounds with a hit; in the whole collection about 2.1% have one here. Unless noted, how the calls were made is not given here.
SMILES,DNMT1 block,LMPTP inh,SUMO1-SIM PPI,Scp1 inh,GRK2 inh,STEP inh,DNMT1 confirm,DNMT1 interf,others
C=CC[C@@H](CC(=O)NCCO)C(=O)NC[C@H](OC(=O)[C@@H](CC=C)Cc1ccc(F)cc1)c1ccccc1,-3,0,3,-2,0,0,/,/,
CCN(CC)C(=O)c1oc2ccc(S(=O)(=O)N3CC(C)CC(C)C3)cc2c1C (stereo not given),1,2,5,-5,0,5,/,/,
O=C(Nc1ccc2c3c(cccc13)CC2)c1ccccc1,-8,-1,2,/,/,0,/,/,
COc1cc[n+]([O-])cc1[N+](=O)[O-],1,0,-4,-10,/,-4,/,/,
COc1ccc(C2=Nc3ccccc3N(C(=O)c3ccc4ncccc4c3)C2C(=O)NC(C)(C)C)cc1 (stereo not given),/,1,-21,/,/,/,/,/,
CC(C)NC(=O)N(C)C[C@@H]1OCc2cnnn2CCCC(=O)N([C@@H](C)CO)C[C@H]1C,4,-2,-2,/,/,1,/,/,
COC(=O)N(C)C[C@@H]1OCc2cnnn2CCCC(=O)N([C@H](C)CO)C[C@H]1C,4,-2,-4,/,/,2,/,/,
C[C@@H]1CN([C@H](C)CO)C(=O)c2cc(C3=CCCCC3)cnc2O[C@@H]1CN(C)Cc1ccccc1C(=O)O,-1,-6,2,/,/,2,/,/,
COc1ccc(-c2ccc(NC(=O)c3ccc(Br)o3)cc2)nn1,56*,54*,9,50,0,42*,5,4,STEP inh conf=33*
COCCn1c(SCC(=O)Nc2ccc3[nH]c(=O)[nH]c3c2)nc2ccccc2c1=O,2,-2,6,-16,0,38*,/,/,STEP inh conf=3
Cc1nnc2sc(-c3ccc(NC(=O)c4ccc(-c5ccc(Cl)cc5Cl)o4)cc3)nn12,65*,56*,31,36,0,95*,8,1,STEP inh conf=60*
Cc1ncsc1CCC(=O)N1CCCC(Nc2ccc(F)c(F)c2)C1 (stereo not given),3,-1,5,-7,0,0,/,/,
COCCn1c(SCCN2CCOCC2)nc2c1c(=O)[nH]c(=O)n2C,-2,-2,0,2,2,60*,/,/,STEP inh conf=29
NC(N)=NCCCS(=O)(=O)Nc1ccc(Nc2c3ccccc3nc3cc([N+](=O)[O-])ccc23)cc1,67*,63*,26,5,/,48*,72*,-16,DNMT1 interf DR=>99;STEP inh conf=6
CC1=C(C(=O)N(C)C)CC(CC(=O)NCCc2ccccn2)C(=O)N1CCCN1CCCC1=O (stereo not given),8,-3,2,/,/,-2,/,/,
O=C(COCC(=O)Nc1cccc(C(F)(F)F)c1)Nc1cccc(C(F)(F)F)c1,-13,3,-3,-12,1,-1,/,/,
C[C@@H](NC(=O)c1ncn2c1c(=O)[nH]c1ccc(Br)cc12)c1ccccc1,93*,58*,-22,/,/,50*,4,0,STEP inh conf=-1
O=C(CSc1nc(-c2ccc(F)cc2)nc2c1Cc1ccccc1O2)Nc1cccc(C(=O)O)c1,99*,88*,108*,89*,/,97*,6,-14,STEP inh conf=13*
CC(C)CC(=O)NC(=S)NCCc1ccccc1,-3,1,-6,-6,1,0,/,/,
O=S(=O)(O)c1cccc2cccc(Nc3ccccc3)c12,18,5,16,42,0,6,/,/,
NC(=S)NN=C1c2cc(Cl)ccc2-c2c1cc(Cl)cc2[N+](=O)[O-],51*,34,-9,0,/,0,2,-7,
COCCN(C(=O)COC(=O)COc1ccc2c(c1)CCC2)c1c(N)n(Cc2ccccc2)c(=O)[nH]c1=O,0,-1,6,-1,0,-3,/,/,
COc1ccc(OC)c2c1C(=O)c1ccccc1C2=O,/,/,/,-1,2,/,/,/,
CCOc1ccc(C(=O)Nc2nc(C)c(C(=O)OC)s2)cc1,27,42,-41,40,0,79*,/,/,STEP inh conf=17
CCOC(=O)[C@]12CCC=C1N(Cc1ccco1)C(=O)[C@H](CC(=O)N1CCCC1)C2,/,-2,2,/,/,/,/,/,
SMILES,DNMT1 block,LMPTP inh,SUMO1-SIM PPI,Scp1 inh,GRK2 inh,STEP inh,DNMT1 confirm,DNMT1 interf,others
C/C(CC(C)C)=N\NS(=O)(=O)c1ccc(C)c([N+](=O)[O-])c1,86*,-1,-6,1,0,90*,1,10,STEP inh conf=-4
O=C(Cn1c2ccccc2c(=O)c2ccccc21)N/N=C/c1cc([N+](=O)[O-])ccc1N1CCCCCC1,72*,66*,-7,87*,25,89*,4,5,STEP inh conf=12
COc1ccc(CN2CCN(c3ccccc3OC)CC2)cc1OC,67*,-1,-5,0,0,91*,1,4,STEP inh conf=-4
Cc1ccc(-c2cc(-c3ccccc3O)nc(N/N=C/c3cccnc3)n2)cc1,52*,2,4,-3,0,2,-1,-4,
O=C(c1ccccc1)C1OC1C(=O)c1ccccc1 (stereo not given),50*,3,9,-10,/,4,9,10,
O=C(NCc1cccnc1)c1cc(C2CCCCN2C(=O)c2ccc3ccccc3c2)on1 (stereo not given),4,0,-8,/,/,0,/,/,
COC(=O)c1ccc2nc(-c3ccc(F)cc3)c(Cc3ccsc3)n2c1,6,3,0,/,/,0,/,/,
CCOc1ccc(N2C(=O)CC(Sc3nc(CC(C)C)ccc3C#N)C2=O)cc1 (stereo not given),-16,2,-10,-6,2,1,/,/,
CCC(=O)N1CCCC(C)(C(=O)Nc2ccc(OC(F)F)cc2)C1 (stereo not given),5,1,-2,/,/,0,/,/,
Cc1cccc(C(=O)Nc2ccc(C(=O)N/N=C/c3cccnc3)cc2)c1,1,-1,3,-8,0,-3,/,/,
CN(C)/C=N/C1=C(C#N)C(c2cccs2)c2ccc3ccccc3c2O1 (stereo not given),-16,2,-15,-4,/,0,/,/,
O=C(c1ccco1)N1CCC2CC1c1c(Cl)cccc12 (stereo not given),7,-2,1,/,/,-1,/,/,
Cc1ccc2nc(NC(=O)/C=C/c3ccc4c(c3)OCO4)sc2c1,56*,8,-1,6,0,10,2,-4,
